# ChEMBL document CHEMBL1144620, “Synthesis and biodistribution of new radiolabeled high-affinity choline transporter inhibitors [11C]hemicholinium-3 and [18F]hemicholinium-3” (Bioorg Med Chem Lett, 2007)
# Key:
# [1] = Biodistribution in L-Atrium of 9L-glioma bearing rat at 1 to 3 mCi, iv after 5 mins; assay type: ADME, organism-based; conditions: in vivo
# Summary of the method: (§1)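 9L-glioma rats (200–300 g) given 1–3 mCi of [¹¹C]- or [¹⁸F]-labelled tracer iv by tail vein while consciously restrained. At 5 or 20 min they were decapitated under halothane anaesthesia. Tissues were excised and weighed, and decay-corrected radioactivity was counted by gamma counter. Values are %ID/g, averaged over three rats per time point.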
# [2] = Biodistribution in urine of 9L-glioma bearing rat at 1 to 3 mCi, iv after 5 mins; assay type: ADME, organism-based; conditions: in vivo
# Summary of the method: (§2)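 In 9L-glioma rats injected iv (tail vein, conscious restraint) with 1–3 mCi of radiotracer, urine was drawn by syringe from the bladder at 5 or 20 min. Animals were killed by decapitation under halothane. Decay-corrected radioactivity was gamma-counted and expressed as percent of injected dose (%ID), averaged over three rats.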
# Kidney [3] = test: Biodistribution in kidney of 9L-glioma bearing rat at 1 to 3 mCi, iv after 5 mins; assay type: ADME, organism-based; conditions: in vivo; summary of the method: as §1
# Liver [4] = test: Biodistribution in liver of 9L-glioma bearing rat at 1 to 3 mCi, iv after 5 mins; assay type: ADME, organism-based; conditions: in vivo; summary of the method: as §1
# Lung [5] = test: Biodistribution in lung of 9L-glioma bearing rat at 1 to 3 mCi, iv after 5 mins; assay type: ADME, organism-based; conditions: in vivo; summary of the method: as §1
# Brain [6] = test: Biodistribution in brain of 9L-glioma bearing rat at 1 to 3 mCi, iv after 5 mins; assay type: ADME, organism-based; conditions: in vivo; summary of the method: as §1
# Blood [7] = test: Biodistribution in blood of 9L-glioma bearing rat at 1 to 3 mCi, iv after 5 mins; assay type: ADME, organism-based; conditions: in vivo; summary of the method: as §1
# Plasma [8] = test: Biodistribution in plasma of 9L-glioma bearing rat at 1 to 3 mCi, iv after 5 mins; assay type: ADME, organism-based; conditions: in vivo; summary of the method: as §1
# [9] = Biodistribution in R-Atrium of 9L-glioma bearing rat at 1 to 3 mCi, iv after 5 mins; assay type: ADME, organism-based, Right cardiac atrium; conditions: in vivo; summary of the method: as §1
# Septum [10] = test: Biodistribution in septum of 9L-glioma bearing rat at 1 to 3mCi, iv after 5 mins; assay type: ADME, organism-based; conditions: in vivo; summary of the method: as §1
# [11] = Biodistribution in L-ventricle of 9L-glioma bearing rat at 1 to 3mCi, iv after 5 mins; assay type: ADME, organism-based, Heart left ventricle; conditions: in vivo; summary of the method: as §1
# [12] = Biodistribution in R-ventricle of 9L-glioma bearing rat at 1 to 3 mCi, iv after 5 mins; assay type: ADME, organism-based, Heart right ventricle; conditions: in vivo; summary of the method: as §1
# [13] = Biodistribution in A-V-node of 9L-glioma bearing rat at 1 to 3 mCi, iv after 5 mins; assay type: ADME, organism-based; conditions: in vivo; summary of the method: as §1
# Solar plexus [14] = test: Biodistribution in solar plexus of 9L-glioma bearing rat at 1 to 3 mCi, iv after 5 mins; assay type: ADME, organism-based; conditions: in vivo; summary of the method: as §1
# [15] = Biodistribution in skeletal muscle of 9L-glioma bearing rat at 1 to 3 mCi, iv after 5 mins; assay type: ADME, organism-based, Muscle tissue; conditions: in vivo; summary of the method: as §1
# 9L [16] = test: Biodistribution in tumor of 9L-glioma bearing rat at 1 to 3 mCi, iv after 5 mins; assay type: ADME, organism-based; conditions: in vivo; summary of the method: as §1
# [17] = Ratio of biodistribution in tumor to blood in 9L-glioma bearing rat at 1 to 3 mCi, iv after 5 mins; assay type: ADME, organism-based; conditions: tumor and blood (tumor-to-blood ratio)
# [18] = Ratio of biodistribution in tumor to muscle of 9L-glioma bearing rat at 1 to 3 mCi, iv after 5 mins; assay type: ADME, organism-based; conditions: in vivo
# Blood [19] = test: Biodistribution in blood of 9L-glioma bearing rat at 1 to 3 mCi, iv after 20 mins; assay type: ADME, organism-based; conditions: in vivo; summary of the method: as §1
# Plasma [20] = test: Biodistribution in plasma of 9L-glioma bearing rat at 1 to 3 mCi, iv after 20 mins; assay type: ADME, organism-based; conditions: in vivo; summary of the method: as §1
# Brain [21] = test: Biodistribution in brain of 9L-glioma bearing rat at 1 to 3 mCi, iv after 20 mins; assay type: ADME, organism-based; conditions: in vivo; summary of the method: as §1
# Lung [22] = test: Biodistribution in lung of 9L-glioma bearing rat at 1 to 3 mCi, iv after 20 mins; assay type: ADME, organism-based; conditions: in vivo; summary of the method: as §1
# [23] = Biodistribution in L-Atrium of 9L-glioma bearing rat at 1 to 3 mCi, iv after 20 mins; assay type: ADME, organism-based, Left cardiac atrium; conditions: in vivo; summary of the method: as §1
# Liver [24] = test: Biodistribution in liver of 9L-glioma bearing rat at 1 to 3 mCi, iv after 20 mins; assay type: ADME, organism-based; conditions: in vivo; summary of the method: as §1
# Kidney [25] = test: Biodistribution in kidney of 9L-glioma bearing rat at 1 to 3 mCi, iv after 20 mins; assay type: ADME, organism-based; conditions: in vivo; summary of the method: as §1
# [26] = Biodistribution in urine of 9L-glioma bearing rat at 1 to 3 mCi, iv after 20 mins; assay type: ADME, organism-based; conditions: in vivo; summary of the method: as §2
# [27] = Biodistribution in R-Atrium of 9L-glioma bearing rat at 1 to 3 mCi, iv after 20 mins; assay type: ADME, organism-based, Right cardiac atrium; conditions: in vivo; summary of the method: as §1
# Septum [28] = test: Biodistribution in septum of 9L-glioma bearing rat at 1 to 3 mCi, iv after 20 mins; assay type: ADME, organism-based; conditions: in vivo; summary of the method: as §1
# [29] = Biodistribution in L-ventricle of 9L-glioma bearing rat at 1 to 3 mCi, iv after 20 mins; assay type: ADME, organism-based, Heart left ventricle; conditions: in vivo; summary of the method: as §1
# [30] = Biodistribution in R-ventricle of 9L-glioma bearing rat at 1 to 3 mCi, iv after 20 mins; assay type: ADME, organism-based, Heart right ventricle; conditions: in vivo; summary of the method: as §1
# [31] = Biodistribution in A-V-node of 9L-glioma bearing rat at 1 to 3 mCi, iv after 20 mins; assay type: ADME, organism-based; conditions: in vivo; summary of the method: as §1
# Solar plexus [32] = test: Biodistribution in solar plexus of 9L-glioma bearing rat at 1 to 3 mCi, iv after 20 mins; assay type: ADME, organism-based; conditions: in vivo; summary of the method: as §1
# [33] = Biodistribution in skeletal Muscle of 9L-glioma bearing rat at 1 to 3 mCi, iv after 20 mins; assay type: ADME, organism-based, Muscle tissue; conditions: in vivo; summary of the method: as §1
# 9L [34] = test: Biodistribution in tumor of 9L-glioma bearing rat at 1 to 3 mCi, iv after 20 mins; assay type: ADME, organism-based; conditions: in vivo; summary of the method: as §1
# [35] = Ratio of biodistribution in tumor to blood of 9L-glioma bearing rat at 1 to 3 mCi, iv after 20 mins; assay type: ADME, organism-based; conditions: tumour
# [36] = Ratio of biodistribution in tumor to muscle of 9L-glioma bearing rat at 1 to 3 mCi, iv after 20 mins; assay type: ADME, organism-based; conditions: in vivo
structure (smiles),measurement,setting,value
C[N+]1(C)CCOC(O)(c2ccc(-c3ccc(C4(O)C[N+](C)([11CH3])CCO4)cc3)cc2)C1.O=S(=O)([O-])C(F)(F)F.[I-] (stereo unspecified),Drug uptake,[1],1.026 % ID/g
same,Drug uptake,[2],6.38 % dose
same,Drug uptake,Kidney [3],7.64 % ID/g
same,Drug uptake,Liver [4],0.848 % ID/g
same,Drug uptake,Lung [5],1.081 % ID/g
same,Drug uptake,Brain [6],0.06 % ID/g
same,Drug uptake,Blood [7],1.383 % ID/g
same,Drug uptake,Plasma [8],3.648 % ID/g
same,Drug uptake,[9],0.963 % ID/g
same,Drug uptake,Septum [10],0.381 % ID/g
same,Drug uptake,[11],0.415 % ID/g
same,Drug uptake,[12],0.401 % ID/g
same,Drug uptake,[13],1.074 % ID/g
same,Drug uptake,Solar plexus [14],0.522 % ID/g
same,Drug uptake,[15],0.207 % ID/g
same,Drug uptake,9L [16],0.649 % ID/g
same,Kp at 5 min,[17],0.466
same,Ratio,[18],3.199
same,Drug uptake,Blood [19],0.749 % ID/g
same,Drug uptake,Plasma [20],1.453 % ID/g
same,Drug uptake,Brain [21],0.035 % ID/g
same,Drug uptake,Lung [22],0.59 % ID/g
same,Drug uptake,[23],0.457 % ID/g
same,Drug uptake,Liver [24],1.239 % ID/g
same,Drug uptake,Kidney [25],3.656 % ID/g
same,Drug uptake,[26],25 % dose
same,Drug uptake,[27],0.398 % ID/g
same,Drug uptake,Septum [28],0.223 % ID/g
same,Drug uptake,[29],0.244 % ID/g
same,Drug uptake,[30],0.234 % ID/g
same,Drug uptake,[31],0.478 % ID/g
same,Drug uptake,Solar plexus [32],2.057 % ID/g
same,Drug uptake,[33],0.159 % ID/g
same,Drug uptake,9L [34],0.457 % ID/g
same,Ratio,[35],0.622
same,Ratio,[36],3.094
